This is an account of results in ChEMBL document CHEMBL1153510, “Fascaplysin-inspired diindolyls as selective inhibitors of CDK4/cyclin D1” (Bioorg Med Chem, 2009).

Each structure is given as a SMILES string. A value given as a limit tells only on which side of the number the result lay.

For assay [1], the target named is Cyclin-dependent kinase 4/cyclin D1 (Homo sapiens, UniProt P11802). The experiment in a line: (§1) Inhibition of human CDK4/ Cyclin D1 catalytic subunit expressed in Sf9 insect cells assessed as GST-RB152 fusion protein phosphorylation-associated depletion in ATP level by luminescence assay. The method in brief: (§2)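 Human GST-cyclin D1 co-expressed with CDK4 in Sf-9 cells, purified on glutathione-agarose, eluted and dialysed. Substrate GST-RB152, expressed in E. coli BL21(DE3)pLysS with 4 mM IPTG induction for 4 h at 37 °C. Reaction: 2 µg GST-RB152 and 6 µM ATP in 50 µL Tris pH 7.5/MgCl2/BSA buffer with phosphatase inhibitors and DTT. Started with 200 ng enzyme, 30 min at 30 °C. Read-out Kinase-Glo luminescence of ATP depletion, giving IC50.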
Cyclin-dependent kinase 4/cyclin D1 (Homo sapiens, UniProt P11802), sequence (P11802 whole entry, the tested form may be a part): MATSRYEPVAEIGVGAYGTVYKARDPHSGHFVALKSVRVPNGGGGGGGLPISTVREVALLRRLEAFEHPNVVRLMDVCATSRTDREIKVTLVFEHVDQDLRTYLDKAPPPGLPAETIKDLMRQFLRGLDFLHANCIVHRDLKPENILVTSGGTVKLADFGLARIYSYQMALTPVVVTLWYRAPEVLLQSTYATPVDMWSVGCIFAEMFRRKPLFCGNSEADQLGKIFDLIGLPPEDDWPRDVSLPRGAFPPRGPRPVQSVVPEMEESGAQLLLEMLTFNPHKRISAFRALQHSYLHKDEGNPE
Cyclin-dependent kinase 4/cyclin D1 (Homo sapiens, UniProt P11802), sequence (P24385 whole entry, further chain, the tested form may be a part): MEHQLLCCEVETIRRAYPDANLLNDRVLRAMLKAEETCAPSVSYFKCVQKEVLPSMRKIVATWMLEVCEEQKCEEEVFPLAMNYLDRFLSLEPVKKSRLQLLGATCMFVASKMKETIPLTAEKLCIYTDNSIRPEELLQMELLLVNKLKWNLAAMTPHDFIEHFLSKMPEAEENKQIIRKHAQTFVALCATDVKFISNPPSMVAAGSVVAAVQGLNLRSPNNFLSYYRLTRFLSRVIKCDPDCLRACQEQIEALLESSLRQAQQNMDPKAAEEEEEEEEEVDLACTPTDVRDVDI

The target in assay [2] is Cyclin-dependent kinase 2 (Homo sapiens, UniProt P24941). The assay is described as follows: Inhibition of human CDK2/ Cyclin A catalytic subunit expressed in Sf9 insect cells assessed as histone H1 phosphorylation-associated depletion in ATP level by luminescence assay. The method in brief: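 Human GST-cyclin A co-expressed with CDK2 in Sf-9 cells, captured on glutathione-agarose, eluted with reduced glutathione, then dialysed. Reaction volume 50 µL in kinase buffer (40 mM Tris pH 7.5, 20 mM MgCl2, 0.1 mg/ml BSA) with 3 µg histone H1 and 6 µM ATP. Also contains 10 mM β-glycerophosphate, 0.1 mM NaF, 0.1 mM orthovanadate and 1 mM DTT. Started with 200 ng enzyme, run 30 min at 30 °C. Remaining ATP read by Kinase-Glo luminescence; IC50 derived from ATP depletion. Compounds from 10 mM DMSO stocks, serially diluted in kinase buffer.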

Assay [3] deals with Cyclin-dependent kinase 4/cyclin D1 (Homo sapiens, UniProt P11802+P24385). The assay is described as §1. The settings on record: sf9. The method in brief:
as §2

Cyclin-dependent kinase 4/cyclin D1 (Homo sapiens, UniProt P11802+P24385), sequence (P11802 whole entry): as the sequence (P11802 whole entry, the tested form may be a part) above
Cyclin-dependent kinase 4/cyclin D1 (Homo sapiens, UniProt P11802+P24385), sequence (P24385 whole entry): as the sequence (P24385 whole entry, further chain, the tested form may be a part) above

Regarding `Clc1ccc2c(ccn2CCc2c[nH]c3ccccc23)c1`, the IC50 in assay [1] stood at 140 µM; in assay [2] (read-out: IC50), 430 µM.

As for `Fc1ccc2c(ccn2CCc2c[nH]c3ccc(F)cc23)c1`, the IC50 in assay [1] was 73 µM; in assay [2] (read-out: IC50), 895 µM.

For the compound `c1ccc2c(c1)ccn2CCCCn1ccc2ccccc21`, the values for the IC50 in assay [1] and in assay [2] (read-out: IC50) were 45 µM and 1030 µM, respectively.

Take `c1ccc2c(c1)ccn2CCn1ccc2ccccc21`: the IC50 in assay [1] worked out at 37 µM; in assay [2] (read-out: IC50), 940 µM.

As to `Clc1ccc2c(ccn2CCc2c[nH]c3ccc(Cl)cc23)c1`, the IC50 amounted to 38 µM in assay [1] and 862 µM in assay [2] (read-out: IC50).

As for `Fc1ccc2[nH]cc(CCn3ccc4ccccc43)c2c1`, the IC50 in assay [1] turned out to be 50 µM; in assay [2] (read-out: IC50) it was 200 µM.

For `c1ccc2c(c1)ccn2CCCn1ccc2ccccc21`, the IC50 was 38 µM in assay [1] and 1070 µM in assay [2] (read-out: IC50).

Regarding `c1ccc2c(c1)ccn2CCCCCn1ccc2ccccc21`, the IC50 in assay [1] stood at 52 µM; in assay [2] (read-out: IC50), 950 µM.

As to `c1ccc2c(c1)CCN2CCCCCN1CCc2ccccc21`, the IC50 entry in assay [3] and in assay [2] (sf9) was “ND(Insoluble)” in each case.

As to `Cc1ccc2c(ccn2CCc2c[nH]c3ccccc23)c1`, the IC50 was 130 µM in assay [1] and 500 µM in assay [2] (read-out: IC50).

In the case of `c1ccc2c(c1)ccn2CCc1c[nH]c2ccccc12`, the IC50 in assay [1] and in assay [2] (read-out: IC50) was more than 500 µM each time.

With `c1ccc2c(c1)ccn2CCCCCCn1ccc2ccccc21`, the IC50 in assay [1] is 106 µM; in assay [2] (read-out: IC50), 1210 µM.

Take `Fc1ccc2c(ccn2CCc2c[nH]c3ccccc23)c1`: the IC50 is 95 µM in assay [1] and more than 500 µM in assay [2] (read-out: IC50).

`c1ccc2c(c1)CCN2CCCCCCN1CCc2ccccc21`: the IC50 entry in assay [3] and in assay [2] (sf9) was “ND(Insoluble)” each time.

On to `Cc1ccc2c(c1)CCN2C(=O)C(=O)c1c[nH]c2ccccc12`, for which the figures for the half-maximal inhibitory concentration (IC50) in assay [1] and in assay [2] (read-out: IC50) were 54 µM and 910 µM, respectively.

With `Cc1ccc2c(c1)CCN2C(=O)C(=O)c1c[nH]c2ccc(C)cc12`, the IC50 is 38 µM in assay [1] and 710 µM in assay [2] (read-out: IC50).

With `O=C(C(=O)N1CCc2cc(Cl)ccc21)c1c[nH]c2ccc(Cl)cc12`, the IC50 in assay [1] was 43.5 µM; in assay [2] (read-out: IC50), 915 µM.

With `Clc1ccc2[nH]cc(CCn3ccc4ccccc43)c2c1`, the 50% inhibitory concentration (IC50) in assay [1] and in assay [2] (read-out: IC50) was more than 500 µM throughout.

With `c1ccc2c(c1)CCN2CCCN1CCc2ccccc21`, the IC50 result in assay [3] and in assay [2] (sf9) was “ND(Insoluble)” each time.

`O=C(C(=O)N1CCc2ccccc21)c1c[nH]c2ccc(Cl)cc12`: the IC50 was determined as 96 µM in assay [1] and 985 µM in assay [2] (read-out: IC50).

With `c1ccc2c(c1)CCN2CCCCN1CCc2ccccc21`, the 50% inhibitory concentration (IC50) entry in assay [3] and in assay [2] (sf9) was “ND(Insoluble)” in each case.

`O=C(C(=O)N1CCc2cc(Cl)ccc21)c1c[nH]c2ccccc12`: the IC50 in assay [1] was 69.5 µM; in assay [2] (read-out: IC50), 1030 µM.

Regarding `O=C(C(=O)N1CCc2cc(F)ccc21)c1c[nH]c2ccc(F)cc12`, the IC50 in assay [1] came out at 48 µM; in assay [2] (read-out: IC50), 816 µM.

As to `O=C(C(=O)N1CCc2ccccc21)c1c[nH]c2ccc(F)cc12`, the results for the IC50 in assay [1] and in assay [2] (read-out: IC50) were 116 µM and 1160 µM, respectively.

On to `O=C(C(=O)N1CCc2ccccc21)c1c[nH]c2ccccc12`, for which the IC50 in assay [1] was 122 µM; in assay [2] (read-out: IC50), 760 µM.

As to `c1ccc2c(c1)CCN2CCN1CCc2ccccc21`, the IC50 in assay [1] is 66 µM; in assay [2] (read-out: IC50), 1230 µM.

In the case of `Cc1ccc2[nH]cc(C(=O)C(=O)N3CCc4ccccc43)c2c1`, the IC50 is 41.5 µM in assay [1] and 951 µM in assay [2] (read-out: IC50).

Regarding `O=C(C(=O)N1CCc2cc(F)ccc21)c1c[nH]c2ccccc12`, the IC50 in assay [1] is 136 µM; in assay [2] (read-out: IC50), 790 µM.

As for `Cc1ccc2[nH]cc(CCn3ccc4ccccc43)c2c1`, the results for the IC50 in assay [1] and in assay [2] (read-out: IC50) were 150 µM and 400 µM, respectively.

As to `Cc1ccc2c(ccn2CCc2c[nH]c3ccc(C)cc23)c1`, the IC50 in assay [1] was found to be 44 µM; in assay [2] (read-out: IC50) it was 960 µM.

What is called IC50 is the concentration at which inhibition is half-maximal.
